Measured values reported in ChEMBL document CHEMBL1132941, “Structure-activity study on the in vitro antiprotozoal activity of glutathione derivatives” (2000).
Active and inactive are the calls of the source. The calls are words filed in the database; no cut-off is given here.

Key:
[1] = tested on: Trypanosoma brucei; test: Evaluated for antiparasitic activity against brucei trypomastigotes; type: functional; settings: read-out: ED50 (the source's name)
How it was run: (§1)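 T. brucei S427 bloodstream trypomastigotes in HMI-18 + 20% HIFCS, seeded at 2 × 10⁵/mL mixed with equal volume of compound. Compound given as a 3-fold dilution series from 30 µM top, triplicate, 3 days at 37 °C, 5% CO₂. Growth measured by tetrazolium colorimetric assay on day 3 and expressed as % inhibition versus untreated control. Pentamidine serves as positive control.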

[2] = tested on: K562; test: Tested for cytotoxicity in human K562 cells; type: functional; settings: read-out: ID50 (the source's name)
How it was run: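 K562 human CML cells in RPMI + 10% fetal calf serum at 37 °C, 5% CO₂, humidified. Exposed to compound for 5 days. Viability read by the semi-automated NCI MTT-type (Mosmann) tetrazolium assay, run by an external institute.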

[3] = tested on: Trypanosoma cruzi; test: Evaluated for antiparasitic activity against Trypanosoma cruzi amastigotes; NA is Not active.; type: functional, organism-based
How it was run: (§2)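 T. cruzi (strain MHOM/BR/OO/Y) trypomastigotes, MDCK-derived, used to infect starch-elicited peritoneal macrophages from female CD1 mice (4 × 10⁴/well, RPMI-1640 + 10% HIFCS) at 5:1 after 24 h. Drug given as a 3-fold dilution series up to ~30 µM, quadruplicate, 3 days. Activity is scored as % macrophages cleared of amastigotes relative to untreated control. Nifurtimox serves as control.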

[4] = tested on: Leishmania donovani; test: Evaluated for antiparasitic activity against Leishmania donovani; NA is Not active.; type: functional, organism-based
How it was run: (§3)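 L. donovani (strain MHOM/ET/67/L82) amastigotes from hamster passage, used to infect starch-elicited peritoneal macrophages from female CD1 mice (4 × 10⁴/well, RPMI-1640 + 10% HIFCS) at 10:1 after 24 h adherence. Drug given as a 3-fold dilution series, top concentration ~30 µM, quadruplicate, 5 days. Read-out is % macrophages cleared of amastigotes versus untreated control. Sodium stibogluconate serves as control.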

[5] = tested on: Trypanosoma brucei; test: Evaluated for antiparasitic activity against brucei trypomastigotes; NA is Not active.; type: functional, organism-based; how it was run: as §1
[6] = tested on: Trypanosoma cruzi; test: Compound is evaluated for antiparasitic activity against Trypanosoma cruzi; type: functional; how it was run: as §2
[7] = tested on: Leishmania donovani; test: Evaluated for antiparasitic activity against Leishmania donovani; type: functional; how it was run: as §3
[8] = tested on: Leishmania donovani; test: Compound is evaluated for antiparasitic activity against Leishmania donovani; type: functional; how it was run: as §3
[9] = tested on: Trypanosoma cruzi; test: Compound is evaluated for antiparasitic activity against Trypanosoma cruzi amastigotes.; type: functional; how it was run: as §2
[10] = tested on: Trypanosoma cruzi; test: Compound is evaluated for antiparasitic activity against Trypanosoma cruzi amastigotes; type: functional; how it was run: as §2
[11] = tested on: Trypanosoma brucei; test: Compound is evaluated for antiparasitic brucei trypomastigotes percent inhibition is given in parentheses; type: functional; settings: read-out: ED50 (the source's name); how it was run: as §1

Row | Structure (SMILES) | EC50 [1] | IC50 [2] | NA [3] | NA [4] | other results
1 | COC(=O)CNC(=O)C(CSC(=O)OCc1ccccc1)NC(=O)CCC(NC(=O)OCc1ccccc1)C(=O)OC (stereo not given) | 17 µM | 1.26 µM |  |  | 
2 | NC(=O)CNC(=O)C(CSCc1ccc(Br)cc1)NC(=O)CCC(NC(=O)OCc1ccccc1)C(=O)O (stereo not given) |  | > 50 µM | inactive | inactive | NA [5]: inactive
3 | O=C(CCC(NC(=O)OCc1ccccc1)C(=O)OC1CCCCC1)NC(CSc1ccc([N+](=O)[O-])cc1[N+](=O)[O-])C(=O)NCC(=O)OC1CCCCC1 (stereo not given) | 0.19 µM | 15.9 µM |  |  | ED50 [6]: 3 µM
4 | CCCCOC(=O)CNC(=O)C(CSc1ccc([N+](=O)[O-])cc1[N+](=O)[O-])NC(=O)CCC(NC(=O)OCc1ccccc1)C(=O)OCCCC (stereo not given) | 1.07 µM | 21.8 µM |  |  | ED50 [7]: > 30 µM
5 | COC(=O)CNC(=O)C(CSCc1ccc(Br)cc1)NC(=O)CCC(NC(=O)OCc1ccccc1)C(=O)O (stereo not given) |  | > 50 µM | inactive | inactive | NA [5]: inactive
6 | NC(=O)CNC(=O)C(CSCc1ccc(Br)cc1)NC(=O)CCC(N)C(N)=O (stereo not given) |  | > 50 µM | inactive |  | Inhibition [8]: 4%; NA [5]: inactive
7 | N[C@@H](CCC(=O)N[C@@H](CSCc1ccc(Br)cc1)C(=O)NCC(=O)O)C(=O)O | > 30 µM | > 50 µM | inactive | inactive | 
8 | CCCCCCOC(=O)CNC(=O)C(CSc1ccc([N+](=O)[O-])cc1[N+](=O)[O-])NC(=O)CCC(NC(=O)OCc1ccccc1)C(=O)OCCCCCC (stereo not given) | 5.8 µM | > 50 µM |  |  | ED50 [6]: < 50 µM; ED50 [7]: > 50 µM
9 | NC(=O)CNC(=O)C(CSCc1ccc(Br)cc1)NC(=O)CCC(N)C(=O)O (stereo not given) | < 30 µM | > 50 µM | inactive | inactive | 
10 | CCCCOC(=O)CNC(=O)C(CSCc1ccc(Br)cc1)NC(=O)CCC(NC(=O)OCc1ccccc1)C(=O)OCCCC (stereo not given) | 1.9 µM | 16.7 µM |  |  | Inhibition [8]: 68%
11 | CCCCCCCCOC(=O)CNC(=O)C(CSc1ccc([N+](=O)[O-])cc1[N+](=O)[O-])NC(=O)CCC(NC(=O)OCc1ccccc1)C(=O)OCCCCCCCC (stereo not given) |  | 24.7 µM |  |  | ED50 [7]: > 50 µM
12 | COC(=O)CNC(=O)C(CSCc1ccc(Br)cc1)NC(=O)CCC(N)C(=O)O (stereo not given) | > 30 µM | > 50 µM | inactive | inactive | 
13 | COC(=O)CNC(=O)C(CSC(=O)OCc1ccccc1)NC(=O)CCC(NC(C)=O)C(=O)OC (stereo not given) | 3.2 µM | > 50 µM |  |  | 
14 | CC(=O)NC(CCC(=O)NC(CSCc1ccc(Br)cc1)C(=O)NCC(=O)O)C(=O)O (stereo not given) | > 30 µM | > 50 µM | inactive | inactive | 
15 | COC(=O)CNC(=O)C(CSCc1ccc(Br)cc1)NC(=O)CCC(NC=O)C(=O)OC (stereo not given) |  | > 50 µM |  | inactive | Inhibition [9]: 12%; NA [5]: inactive
16 | O=C(O)CNC(=O)C(CSCc1ccc(Br)cc1)NC(=O)CCC(NC(=O)OCc1ccccc1)C(=O)O (stereo not given) | > 30 µM | > 50 µM | inactive | inactive | 
17 | O=CNC(CCC(=O)NC(CSCc1ccc(Br)cc1)C(=O)NCC(=O)O)C(=O)O (stereo not given) |  | > 50 µM |  | inactive | Inhibition [10]: 11%; NA [5]: inactive
18 | COC(=O)CNC(=O)C(CSCc1ccc(Br)cc1)NC(=O)CCC(N)C(=O)OC (stereo not given) |  | > 50 µM | inactive |  | Inhibition [8]: 8.7%; NA [5]: inactive
19 | COC(=O)CNC(=O)C(CSCc1ccc(Br)cc1)NC(=O)CCC(NC(=O)OCc1ccccc1)C(=O)OC (stereo not given) |  | 16.7 µM |  |  | EC50 [11]: > 30 µM
20 | COC(=O)CNC(=O)C(CSc1ccc([N+](=O)[O-])cc1[N+](=O)[O-])NC(=O)CCC(NC(=O)OCc1ccccc1)C(=O)OC (stereo not given) | 16.2 µM | 23.4 µM |  |  | ED50 [7]: > 30 µM
21 | CCCOC(=O)CNC(=O)C(CSc1ccc([N+](=O)[O-])cc1[N+](=O)[O-])NC(=O)CCC(NC(=O)OCc1ccccc1)C(=O)OCCC (stereo not given) | 6 µM | 17.6 µM |  |  | ED50 [7]: > 30 µM
22 | NC(=O)CNC(=O)C(CSCc1ccc(Br)cc1)NC(=O)CCC(NC(=O)OCc1ccccc1)C(N)=O (stereo not given) | > 30 µM | > 50 µM | inactive | inactive | 
